≈ marks a conversion by molar mass, not a printed value.
Experiments:
[1] = tested on: TEM beta-lactamase (Klebsiella pneumoniae); test: Minimum protective concentration used to protect the compound against Klebsiella pneumoniae A20634 beta-lactamase catalyzed hydrolysis
[2] = target: Metallo-beta-lactamase type 2 (Bacteroides fragilis) (UniProt P25910); test: Minimum protective concentration used to protect the compound against Bacteroides fragilis A-22,695 beta-lactamase catalyzed hydrolysis
[3] = target: Beta-lactamase (Staphylococcus aureus) (UniProt P00807); test: Minimum protective concentration used to protect the compound against Staphylococcus aureus A9606 beta-lactamase catalyzed hydrolysis
[4] = target: Carbapenem-hydrolyzing beta-lactamase KPC (Klebsiella pneumoniae) (UniProt Q9F663)
Escherichia coli [5] = test: Compound was evaluated for minimum inhibitory concentration in the presence of amoxicillin against Escherichia coli A20111; format: functional
Method in brief: (§1)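 Agar dilution MIC of a 1:1 (w/w) mixture of test compound with amoxicillin. Organisms were applied to medicated agar plates with a Steers replicator.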

Staphylococcus aureus [6] = test: Compound was evaluated for minimum inhibitory concentration in the presence of amoxicillin against Staphylococcus aureus A15033; format: functional
Method in brief: as §1

Escherichia coli [7] = test: Compound alone was evaluated for minimum inhibitory concentration against Escherichia coli A20107; format: functional
Method in brief: (§2)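 Agar dilution MIC: organisms deposited onto medicated agar plates with a Steers replication device.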

Staphylococcus aureus [8] = test: Compound alone was evaluated for minimum inhibitory concentration against Staphylococcus aureus A9606; format: functional
Method in brief: as §2

Staphylococcus aureus [9] = test: Compound alone was evaluated for minimum inhibitory concentration against Staphylococcus aureus A15033; format: functional
Method in brief: as §2

Escherichia coli [10] = test: Compound was evaluated for minimum inhibitory concentration in the presence of amoxicillin against Escherichia coli A20107; format: functional
Method in brief: as §1

Staphylococcus aureus [11] = test: Compound was evaluated for minimum inhibitory concentration in the presence of amoxicillin against Staphylococcus aureus A9606; format: functional
Method in brief: as §1

Escherichia coli [12] = test: Compound alone was evaluated for minimum inhibitory concentration against Escherichia coli A20111; format: functional
Method in brief: as §2

Chain of Beta-lactamase (Staphylococcus aureus) (P00807 whole entry): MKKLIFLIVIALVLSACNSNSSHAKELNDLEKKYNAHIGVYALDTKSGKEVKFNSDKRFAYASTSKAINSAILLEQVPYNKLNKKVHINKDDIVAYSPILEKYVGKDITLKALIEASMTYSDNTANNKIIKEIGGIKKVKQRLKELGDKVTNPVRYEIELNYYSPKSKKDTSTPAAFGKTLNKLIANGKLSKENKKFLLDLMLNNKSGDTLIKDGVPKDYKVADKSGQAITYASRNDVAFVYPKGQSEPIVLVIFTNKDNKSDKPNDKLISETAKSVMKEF
Chain of Metallo-beta-lactamase type 2 (Bacteroides fragilis) (P25910 whole entry): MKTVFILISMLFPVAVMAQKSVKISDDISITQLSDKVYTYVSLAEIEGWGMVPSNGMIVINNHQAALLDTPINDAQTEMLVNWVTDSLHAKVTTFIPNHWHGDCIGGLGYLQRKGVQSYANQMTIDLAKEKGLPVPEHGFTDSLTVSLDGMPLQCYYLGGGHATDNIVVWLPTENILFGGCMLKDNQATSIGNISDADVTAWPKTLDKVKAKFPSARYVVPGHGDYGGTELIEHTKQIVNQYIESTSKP
Chain of Carbapenem-hydrolyzing beta-lactamase KPC (Klebsiella pneumoniae) (Q9F663 whole entry): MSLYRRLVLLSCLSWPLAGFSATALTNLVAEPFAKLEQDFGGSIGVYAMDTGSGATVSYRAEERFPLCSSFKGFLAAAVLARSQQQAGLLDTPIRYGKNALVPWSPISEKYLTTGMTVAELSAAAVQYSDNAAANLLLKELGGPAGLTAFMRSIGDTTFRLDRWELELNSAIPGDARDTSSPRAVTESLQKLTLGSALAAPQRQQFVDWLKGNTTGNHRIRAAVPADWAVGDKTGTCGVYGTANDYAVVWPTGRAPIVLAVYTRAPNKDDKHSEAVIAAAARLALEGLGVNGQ

Structure (SMILES)	MPC [1] [µg/mL]	MPC [2] [µg/mL]	MPC [3] [µg/mL]	MIC (Escherichia coli [7]) [µg/mL]	MIC (Staphylococcus aureus [8]) [µg/mL]	MIC (Staphylococcus aureus [9]) [µg/mL]	MIC (Escherichia coli [12]) [µg/mL]	other results
C[C@]1(CCl)[C@H](C(=O)O)N2C(=O)CC2S1(=O)=O (stereo partly drawn)	3.1	12.5	3.1	–	–	–	–	–
CC1(C)[C@H](C(=O)O)N2C(=O)C[C@H]2S1(=O)=O	–	–	–	–	–	–	–	MPC [4]: 1.6 µg/mL
O=C(O)[C@H]1/C(=C/CO)O[C@@H]2CC(=O)N21 [CLAVULANIC ACID]	–	63	–	63 (≈ 316 µM)	32 (≈ 161 µM)	63 (≈ 316 µM)	63 (≈ 316 µM)	MIC (Escherichia coli [5]): 4 µg/mL; MIC (Staphylococcus aureus [6]): 4 µg/mL; MIC (Escherichia coli [10]): 16 µg/mL; MIC (Staphylococcus aureus [11]): 2 µg/mL
C[C@]1(CO)[C@H](C(=O)O)N2C(=O)CC2S1(=O)=O (stereo partly drawn)	6.2	100	> 100	–	–	–	–	–
CC1(C)S[C@@H]2[C@H](NC(=O)[C@H](N)c3ccc(O)cc3)C(=O)N2[C@H]1C(=O)O [AMOXICILLIN]	–	–	–	> 125	32 (≈ 87.6 µM)	32 (≈ 87.6 µM)	> 125	–
C[C@]1(CBr)[C@H](C(=O)O)N2C(=O)CC2S1(=O)=O (stereo partly drawn)	1.6	12.5	3.1	–	–	–	–	–

Source: ChEMBL document CHEMBL1122984, “Synthesis and beta-lactamase inhibitory properties of 2 beta-[(acyloxy)methyl]-2-methylpenam-3 alpha-carboxylic acid 1,1-dioxides” (1985)
